From article PMC4569539 (Bioorganic & medicinal chemistry letters, 2015)
Like-named read-outs stand apart in the source and are kept apart here.

What was measured:
[1] = stated as known for 1 and related congeners, no reference given; cited from earlier work
acetylated α-tubulin = experiment: Acetylated α-tubulin in brain homogenates after repeated dosing; type: in vivo; settings: normal mice, 1 day after two 5 mg/kg doses (ip)
[2] = type: in vivo; settings: plasma concentration after ip versus oral administration
[3] = Brain and plasma pharmacokinetics after ip administration of 5 mg/kg; type: in vivo; settings: mice, after ip injection of 5 mg/kg of 4
Method in brief: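 Mice received the test compound at 5 mg/kg ip. Brain and plasma levels were followed over time to give elimination rates from each compartment. In a repeat-dose arm, tissues were sampled 4 h after a single 5 mg/kg ip dose or 4 h after the second of two doses given 4 h apart. Brain-to-plasma concentration ratios were calculated for each regimen.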

[4] = cited from earlier work

| SMILES | distribution of metabolites in brain and plasma samples [3] | brain penetration [4] | differential between brain and plasma half-life [4] | other results |
| --- | --- | --- | --- | --- |
| CNCCCOc1cc(F)c(-c2c(Cl)nc3ncnn3c2N[C@@H](C)C(F)(F)F)c(F)c1 [compound 1, cevipabulin] | – | – | – | oral bioavailability [1]: orally bioavailable |
| C[C@H](Nc1c(-c2c(F)cc(OCCCO)cc2F)c(Cl)nc2ncnn12)C(F)(F)F [compound 4, (S)-3-(4-(5-Chloro-7-((1,1,1-trifluoropropan-2-yl)amino)-[1,2,4]triazolo[1,5-a]pyrimidin-6-yl)-3,5-difluorophenoxy)-propan-1-ol] | – | – | – | acetylated α-tubulin (marker of stable MTs) in brain homogenates (acetylated α-tubulin): significant elevation; oral bioavailability [2]: orally bioavailable |
| C[C@H](Nc1c(-c2c(F)cc(OCCC(=O)O)cc2F)c(Cl)nc2ncnn12)C(F)(F)F [compound 5] | detected predominantly in plasma | – | – | – |
| C[C@H](Nc1c(-c2c(F)cc(O)cc2F)c(Cl)nc2ncnn12)C(F)(F)F [compound 6] | detected predominantly in plasma | – | – | – |
| C/C(=C\c1csc(C)n1)[C@@H]1C[C@@H]2O[C@]2(C)CCC[C@H](C)[C@H](O)[C@@H](C)C(=O)C(C)(C)[C@@H](O)CC(=O)O1 [epothilone B] | – | brain penetrant | large differential | – |
| C/C1=C/C[C@@H](/C(C)=C/c2csc(C)n2)OC(=O)C[C@H](O)C(C)(C)C(=O)[C@H](C)[C@@H](O)[C@@H](C)CCC1 [epothilone D] | – | brain penetrant | large differential | – |
